Data on five compounds can be found in ChEMBL document CHEMBL1155884, “Sinulodurins A and B, antiproliferative and anti-invasive diterpenes from the soft coral Sinularia dura” (J Nat Prod, 2008).

The structures appear in SMILES notation. Active and inactive are the calls of the source. The rule behind the calls is not given here.

The subject of series [1] is Mycobacterium intracellulare. In words: Antimicrobial activity against Mycobacterium intracellular up to 50 ug/mL. In kind it is functional, organism-based.
In the next series the test system is Pseudomonas aeruginosa. The series is described as follows: Antimicrobial activity against Pseudomonas aeruginosa up to 50 ug/mL. It is filed as functional, organism-based.
A further series relates to Cryptococcus neoformans. The series is described as follows: Antimicrobial activity against Cryptococcus neoformans up to 50 ug/mL. It is filed as functional, organism-based.
The test system of another series is Candida albicans. In words: Antimicrobial activity against Candida albicans up to 50 ug/mL. In kind it is functional, organism-based.
The subject of another series is Staphylococcus aureus. In words: Antimicrobial activity against methicillin-resistant Staphylococcus aureus up to 50 ug/mL. In kind it is functional, organism-based.
The next series has as its system Escherichia coli. The series is described as follows: Antimicrobial activity against Escherichia coli up to 50 ug/mL. In kind it is functional, organism-based.
The next series relates to Vero. In words: Cytotoxicity against african green monkey Vero cells. In kind it is cell-based. As to conditions: chlorocebus sabaeus.
The next series concerns Aspergillus fumigatus. The series is described as follows: Antimicrobial activity against Aspergillus fumigatus up to 50 ug/mL. In kind it is functional, organism-based.
Series [2] is described as follows: Antiproliferative activity against mouse +SA cells assessed as cell viability after 4 days by MTT assay. As to conditions: 96 h. It is filed as functional, cell-based. Summed up: (§1)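 Highly malignant +SA mouse mammary epithelial cells kept in serum-free medium with 10 ng/mL EGF and 10 µg/mL insulin as mitogens. Seeded 5 × 10^4 cells/well, 6 wells/group, fed medium with compound at 0.01-1000 µM. Viable cell number determined by MTT colorimetric assay after 4 days in culture, compared against vehicle control.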
In general terms: Tetrazolium assays rely on reduction of a dye to a coloured formazan, in cell work by metabolically active cells.

The species entered for series [3] is Homo sapiens. In words: Antiinvasive activity against human PC-3M-CT+ cells at 200 uM after 48 hrs by spheroid disaggregation assay. In kind it is functional, cell-based. Summed up:
(§2)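 Spheroids formed from 5 × 10^4 cells/mL in serum-free RPMI 1640 rocked in low-attachment wells at 37 °C for 2 days (150-300 µm, ~4 × 10^4 cells each). Single spheroid placed on ECM-coated well in serum-free medium, t=0 set 1 h after plating. Photographed at t=0, cultured 48 h at 37 °C, fixed, Diff-Quik stained. Migration diameter measured by micrometer minus initial diameter; given as average percent increase in surface area.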

Series [4] is filed under the species Homo sapiens. In words: Antiinvasive activity against human PC-3M-CT+ cells at 25 uM after 48 hrs by spheroid disaggregation assay. It is filed as functional, cell-based. Summed up: as §2
For series [5], the species on record is Homo sapiens. The series is described as follows: Antiinvasive activity against human PC-3M-CT+ cells at 50 uM after 48 hrs by spheroid disaggregation assay. In kind it is functional, cell-based. Summed up: as §2
The species entered for series [6] is Homo sapiens. In words: Antiinvasive activity against human PC-3M-CT+ cells at 100 uM after 48 hrs by spheroid disaggregation assay. It is filed as functional, cell-based. Put shortly: as §2
The subject of series [7] is +SA cell. In words: Antiproliferative activity against mouse +SA cells assessed as cell viability at 20 uM after 4 days by MTT assay. In kind it is functional, cell-based. Summed up: as §1
Series [8] has as its system +SA cell. In words: Antiproliferative activity against mouse +SA cells assessed as cell viability at 30 uM after 4 days by MTT assay. In kind it is functional, cell-based. Summed up: as §1

`C=C1C=C2[C@@H](C[C@@H]1O)[C@@H](C)CC[C@@H]2[C@@H](C)CCC=C(C)C`: the result (in series [1]; in the series with Pseudomonas aeruginosa; in the series with Cryptococcus neoformans; with Candida albicans; in the series with Staphylococcus aureus; in the series on Escherichia coli) was inactive. Also, in the series with Aspergillus fumigatus, the outcome was inactive. Moreover, the Activity result in the series with Vero is listed as “Not Active”.
For the compound `C=C1C=C2[C@H](CC1)[C@@H](C)CC[C@@H]2[C@@H](C)CCC=C(C)C`, the result (in series [1]; in the series on Pseudomonas aeruginosa; in the series with Cryptococcus neoformans; with Candida albicans; in the series with Staphylococcus aureus; with Escherichia coli) was inactive. In the series on Aspergillus fumigatus, the result was inactive. For the same compound, the Activity result in the series on Vero is given as “Not Active”.
Regarding `CC(C)=CCC/C(C)=C/CC/C(C)=C/CC[C@]1(C)CCc2cc(O)cc(C)c2O1` [DELTA-TOCOTRIENOL], the IC50 in series [2] amounted to 7 µM.
For `C=C1C=C2[C@@H](CC1)[C@H](C)CC[C@H]2[C@H](C)C(OC(C)=O)C(=O)C=C(C)C` (stereo partly drawn) [SINULODURIN B], the outcome (in [1]; with Pseudomonas aeruginosa; with Cryptococcus neoformans; with Candida albicans; with Staphylococcus aureus; in the series on Escherichia coli) was inactive. For the same compound, in the series with Aspergillus fumigatus, the outcome was inactive. Moreover, the outcome in the series filed under Homo sapiens [3], in the series filed under Homo sapiens [4], in the series listed under Homo sapiens [5], in the series listed under Homo sapiens [6] and in the series on +SA cell [7] was Active. For the same compound, in the series with Vero, the Activity entry is “Not Active”.
On to `C=C1C=C2[C@@H](CC1)[C@H](C)[C@H](OC(C)=O)C[C@H]2[C@H](C)C(OC(C)=O)C(=O)C=C(C)C` (stereo partly drawn) [SINULODURIN A], for which the outcome (in series [1]; in the series on Pseudomonas aeruginosa; in the series with Cryptococcus neoformans; in the series on Candida albicans; in the series with Staphylococcus aureus; in the series with Escherichia coli) was inactive. Besides, the outcome with Aspergillus fumigatus was inactive. Also, the outcome in the series filed under Homo sapiens [3], in the series listed under Homo sapiens [4], in the series on +SA cell [8], in the series filed under Homo sapiens [5] and in the series filed under Homo sapiens [6] was Active. Besides, in the series on Vero, the Activity result is “Not Active”.

The term IC50 denotes the midpoint of a concentration-inhibition curve.
